# Test system: U2OS
# Assay: Multiplex assay against U2OS
# Assay type: toxicity, cell-based
# Settings: human
# In short: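 Live cells carried four stains from seeding: Hoechst33342, BioTracker Green Microtubule Cytoskeleton Dye, MitoTracker Red and Annexin V Alexa Fluor 680. They were imaged on a CQ1 microscope at 37°C and 5% CO2 after compound addition. Using CellPathfinder machine-learning gating, cells were split into Hoechst high-intensity objects or normal cells, normal cells into healthy, pyknosed or fragmented nuclei, and pyknosed cells into mitotic or apoptotic; tubulin, mitochondrial-mass and membrane-permeability phenotypes are per cents of healthy-nucleus cells.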
# [1] = 12 h, 1 µM, compound concentration 1 uM, replicate 1
# [2] = 12 h, 1 µM, compound concentration 1 uM, replicate 2
# [3] = 12 h, 10 µM, compound concentration 10 uM, replicate 1
# [4] = 12 h, 10 µM, compound concentration 10 uM, replicate 2
# [5] = 24 h, 1 µM, compound concentration 1 uM, replicate 1
# [6] = 24 h, 1 µM, compound concentration 1 uM, replicate 2
# [7] = 24 h, 10 µM, compound concentration 10 uM, replicate 1
smiles,measurement,setting,value
CCCCN(CC)c1nc(C)nc2c1c(C)cn2-c1c(C)cc(C)cc1C.Cl,Population Apoptotic (%),[1],33%
same,Population Healthy Nuclei (%),[1],76%
same,Population Hoechst High Intensity Objects (%),[1],8%
same,Population Membrane Permeable-Phenotype (%),[1],3%
same,Population Mitochondria Different-Phenotype (%),[1],7%
same,Population Mitotic Cells (%),[1],66%
same,Population Normal (%),[1],91%
same,Population Tubulin-Different-Phenotype (%),[1],6%
same,Total Cell Count,[1],135
same,Population Apoptotic (%),[2],55%
same,Population Fragmented Nuclei (%),[2],13%
same,Population Healthy Nuclei (%),[2],77%
same,Population Hoechst High Intensity Objects (%),[2],3%
same,Population Membrane Permeable-Phenotype (%),[2],5%
same,Population Mitochondria Different-Phenotype (%),[2],8%
same,Population Mitotic Cells (%),[2],44%
same,Population Normal (%),[2],96%
same,Population Pyknosed Nuclei (%),[2],9%
same,Population Tubulin-Different-Phenotype (%),[2],14%
same,Total Cell Count,[2],95
same,Population Apoptotic (%),[3],65%
same,Population Fragmented Nuclei (%),[3],17%
same,Population Healthy Nuclei (%),[3],67%
same,Population Hoechst High Intensity Objects (%),[3],7%
same,Population Membrane Permeable-Phenotype (%),[3],2%
same,Population Mitochondria Different-Phenotype (%),[3],51%
same,Population Mitotic Cells (%),[3],35%
same,Population Normal (%),[3],92%
same,Population Pyknosed Nuclei (%),[3],14%
same,Population Tubulin-Different-Phenotype (%),[3],37%
same,Total Cell Count,[3],145
same,Population Apoptotic (%),[4],20%
same,Population Fragmented Nuclei (%),[4],9%
same,Population Healthy Nuclei (%),[4],83%
same,Population Hoechst High Intensity Objects (%),[4],6%
same,Population Membrane Permeable-Phenotype (%),[4],4%
same,Population Mitochondria Different-Phenotype (%),[4],55%
same,Population Mitotic Cells (%),[4],80%
same,Population Normal (%),[4],93%
same,Population Pyknosed Nuclei (%),[4],6%
same,Population Tubulin-Different-Phenotype (%),[4],19%
same,Total Cell Count,[4],78
same,Population Apoptotic (%),[5],27%
same,Population Fragmented Nuclei (%),[5],7%
same,Population Healthy Nuclei (%),[5],85%
same,Population Mitochondria Different-Phenotype (%),[5],8%
same,Population Mitotic Cells (%),[5],72%
same,Population Pyknosed Nuclei (%),[5],7%
same,Population Tubulin-Different-Phenotype (%),[5],9%
same,Total Cell Count,[5],162
same,Population Apoptotic (%),[6],29%
same,Population Fragmented Nuclei (%),[6],13%
same,Population Healthy Nuclei (%),[6],70%
same,Population Hoechst High Intensity Objects (%),[6],5%
same,Population Membrane Permeable-Phenotype (%),[6],3%
same,Population Mitochondria Different-Phenotype (%),[6],6%
same,Population Mitotic Cells (%),[6],70%
same,Population Normal (%),[6],94%
same,Population Pyknosed Nuclei (%),[6],15%
same,Population Tubulin-Different-Phenotype (%),[6],7%
same,Total Cell Count,[6],116
same,Population Apoptotic (%),[7],68%
same,Population Fragmented Nuclei (%),[7],19%
same,Population Healthy Nuclei (%),[7],62%
same,Population Hoechst High Intensity Objects (%),[7],5%
same,Population Membrane Permeable-Phenotype (%),[7],2%
same,Population Mitochondria Different-Phenotype (%),[7],48%
same,Population Mitotic Cells (%),[7],32%
same,Population Normal (%),[7],94%

# — ChEMBL document CHEMBL4689842, “EUbOPEN Chemogenomics Library wave 1” (2021)
